What was measured:
[1] = test system: Toxoplasma gondii; experiment: Antiparasitic activity against Toxoplasma gondii tachyzoite expressing red fluorescence protein assessed as growth inhibition by fluorescence plate reader; format: functional; conditions: read-out: ED50 (the source's name)
Method in brief: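 T. gondii tachyzoites expressing red fluorescent protein, filtered (3 μm) and needle-passed, inoculated at 10^4/well onto confluent hTerT monolayers in DMEM-HG with 1% FBS, 2 mM glutamine, 1 mM pyruvate, serial drug dilutions; 37 °C, 5% CO2, fluorescence read daily from bottom (ex 510/em 540 nm).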

[2] = test system: Vero; experiment: Cytotoxicity against african green monkey Vero cells assessed as cell viability at 25 uM; format: cell-based; conditions: chlorocebus sabaeus
[3] = test system: Trypanosoma cruzi; experiment: Antiparasitic activity against Trypanosoma cruzi amastigotes infected in gamma-irradiated vero cells assessed as growth inhibition measured after 3 days by fluorescence assay; format: functional; conditions: light or radiation study, 72 h, read-out: ED50 (the source's name)
[4] = target: T1, Farnesyl diphosphate synthase (Trypanosoma cruzi, UniProt Q8WS26); experiment: Inhibition of Trypanosoma cruzi farnesyl diphosphate synthase assessed as incorporation of [4-14C]IPP measured at 37 degC
T1 sequence (Q8WS26 whole entry): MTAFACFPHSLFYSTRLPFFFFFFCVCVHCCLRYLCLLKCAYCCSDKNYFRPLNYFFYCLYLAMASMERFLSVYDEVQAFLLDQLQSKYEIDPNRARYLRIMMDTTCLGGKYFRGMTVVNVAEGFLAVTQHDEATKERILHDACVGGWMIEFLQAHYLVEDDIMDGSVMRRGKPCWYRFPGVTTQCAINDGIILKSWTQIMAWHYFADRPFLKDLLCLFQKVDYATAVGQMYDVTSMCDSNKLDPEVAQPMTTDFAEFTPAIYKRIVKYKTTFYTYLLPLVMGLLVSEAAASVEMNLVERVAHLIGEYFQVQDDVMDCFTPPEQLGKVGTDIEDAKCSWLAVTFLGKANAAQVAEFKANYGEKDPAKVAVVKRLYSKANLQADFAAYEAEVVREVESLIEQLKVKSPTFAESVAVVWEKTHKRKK

[5] = target: T2, Farnesyl diphosphate synthase (Toxoplasma gondii, UniProt Q197X6); experiment: Inhibition of Toxoplasma gondii farnesyl diphosphate synthase assessed as incorporation of [4-14C]IPP measured at 37 degC
T2 sequence (Q197X6 whole entry): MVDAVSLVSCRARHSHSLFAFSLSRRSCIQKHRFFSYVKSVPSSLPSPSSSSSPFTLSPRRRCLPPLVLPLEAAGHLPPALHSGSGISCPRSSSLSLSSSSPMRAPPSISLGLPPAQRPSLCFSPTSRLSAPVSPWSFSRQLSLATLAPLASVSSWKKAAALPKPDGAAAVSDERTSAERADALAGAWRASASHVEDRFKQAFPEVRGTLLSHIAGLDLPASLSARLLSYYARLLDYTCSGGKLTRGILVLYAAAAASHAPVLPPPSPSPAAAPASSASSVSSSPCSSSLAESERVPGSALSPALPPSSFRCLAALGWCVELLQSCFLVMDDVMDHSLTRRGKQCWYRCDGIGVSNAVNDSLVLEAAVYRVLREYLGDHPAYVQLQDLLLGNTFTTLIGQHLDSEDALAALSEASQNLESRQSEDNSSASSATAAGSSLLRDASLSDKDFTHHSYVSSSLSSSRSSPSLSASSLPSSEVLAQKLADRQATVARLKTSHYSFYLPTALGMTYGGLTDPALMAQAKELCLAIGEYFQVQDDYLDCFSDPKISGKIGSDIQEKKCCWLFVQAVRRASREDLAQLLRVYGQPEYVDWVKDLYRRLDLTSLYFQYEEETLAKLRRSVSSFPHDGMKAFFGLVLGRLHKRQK

[6] = Cytotoxicity against hTerT cells assessed as growth inhibition measured at > 1000 uM after 3 to 4 days by Alamar Blue assay; format: cell-based; conditions: human
Method in brief: (§1)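 Non-irradiated confluent hTERT cells in phenol-red-free high-glucose DMEM with 10% Cosmic Calf Serum, washed, serial drug dilutions in quadruplicate, 35 °C, 7% CO2 for 3–4 days. AlamarBlue at 10% of culture volume, 6 h at 35 °C, absorbance at 570 and 600 nm. Percent growth inhibition = 100 minus percent reduction difference versus untreated control; DMSO as toxicity control.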

[7] = Cytotoxicity against hTerT cells assessed as growth inhibition measured at >= 500 uM after 3 to 4 days by Alamar Blue assay; format: cell-based; conditions: human; method in brief: as §1
[8] = Cytotoxicity against hTerT cells assessed as growth inhibition measured at > 200 uM after 3 to 4 days by Alamar Blue assay; format: cell-based; conditions: human; method in brief: as §1

SMILES | EC50 [1] [µM] | Activity [2] | EC50 [3] [µM] | IC50 [4] [µM] | IC50 [5] [µM] | Activity [6] | Activity [7] | Activity [8]
CCCCSCC(P(=O)(O)O)P(=O)(O)O | > 10 | Non-toxic | > 20 | 0.789 | 0.048 |  |  | 
O=P(O)(O)C(O)(Cc1cccnc1)P(=O)(O)O [RISEDRONIC ACID] | 2.4 |  | 55 |  |  |  |  | 
CCCCCCCCCC[S+]([O-])CC(P(=O)(O)O)P(=O)(O)O (stereo not drawn) | 7.6 | Non-toxic | > 20 | > 10 | > 10 |  |  | 
CCCCCCCNCC(O)(P(=O)(O)O)P(=O)(O)O | > 10 | Non-toxic | > 20 | > 10 | > 1 |  |  | 
CCCCCCCCSCC(P(=O)(O)O)P(=O)(O)O | 2.6 | Non-toxic | 15.8 | 6.39 | 0.024 | Non-toxic |  | 
CCCCCC(C)NCC(P(=O)(O)O)P(=O)(O)O (stereo not drawn) | 11.4 | Non-toxic | > 20 | > 10 | < 1 |  |  | 
CCCCCCC[S+]([O-])CC(P(=O)(O)O)P(=O)(O)O (stereo not drawn) | 5 | Non-toxic | > 20 | > 10 | 0.009 |  |  | 
CCCCC[S+]([O-])CC(P(=O)(O)O)P(=O)(O)O (stereo not drawn) | > 10 | Non-toxic | > 20 | > 10 | > 10 |  |  | 
CCCCCCCC[S+]([O-])CC(P(=O)(O)O)P(=O)(O)O (stereo not drawn) | 3 | Non-toxic | > 20 | > 10 | 0.016 |  |  | 
O=C(Cn1ccnc1[N+](=O)[O-])NCc1ccccc1 [BENZNIDAZOLE] |  |  | 1.7 |  |  |  |  | 
CCCCCCCC[S+](C)CC(P(=O)(O)O)P(=O)(O)O.F[B-](F)(F)F (stereo not drawn) | 7 | Non-toxic | > 20 | 0.04 | 0.013 |  |  | 
CCCCCCCCC[S+]([O-])CC(P(=O)(O)O)P(=O)(O)O (stereo not drawn) | 1.4 | Non-toxic | 19.4 | > 10 | 0.056 | Non-toxic |  | 
CCCCCC[S+]([O-])CC(P(=O)(O)O)P(=O)(O)O (stereo not drawn) | > 10 | Non-toxic | > 20 | > 10 | > 10 |  |  | 
CCCCCCSCC(P(=O)(O)O)P(=O)(O)O | 6.5 | Non-toxic | > 20 | > 10 | 0.307 |  |  | 
CCCSCC(P(=O)(O)O)P(=O)(O)O | > 10 | Non-toxic | > 20 | 0.925 | 0.066 |  |  | 
CCCCCCCCCSCC(P(=O)(O)O)P(=O)(O)O | 1.2 | Non-toxic | 12.8 | 1.7 | 0.025 |  | Non-toxic | 
CCSCC(P(=O)(O)O)P(=O)(O)O | > 10 | Non-toxic | > 20 | 0.627 | 1.83 |  |  | 
CCCCCSCC(P(=O)(O)O)P(=O)(O)O | > 10 | Non-toxic | > 20 | > 10 | 0.11 |  |  | 
CCCC[S+]([O-])CC(P(=O)(O)O)P(=O)(O)O (stereo not drawn) | > 10 | Non-toxic | > 20 | > 10 | > 10 |  |  | 
CCCCCS(=O)(=O)CC(P(=O)(O)O)P(=O)(O)O | > 10 | Non-toxic | > 20 | > 10 | > 10 |  |  | 
CCCCCCCCCCSCC(P(=O)(O)O)P(=O)(O)O | 1.8 | Non-toxic | > 20 | 0.097 | 0.021 |  |  | Non-toxic
CCCCCCCSCC(P(=O)(O)O)P(=O)(O)O | 0.97 | Non-toxic | > 20 | > 10 | 0.069 |  |  | Non-toxic
